Data taken from ChEMBL document CHEMBL1129623, “Effects of multidrug resistance (MDR1) P-glycoprotein expression levels and coordination metal on the cytotoxic potency of multidentate (N4O2) (ethylenediamine)bis[propyl(R-benzylimino)]metal(III) cations” (1996).
Activity calls are given as the source filed them. The calls are words filed in the database; no cut-off is given here.

Assays:
KB [1] = experiment: Compound was tested for cytotoxic lethal concentration on R-ENBPI Ga(III) complex in multi drug resistant (KB-8-5) cells; NA=not applicable; type: functional, cell-based; settings: Homo sapiens
In short: (§1)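 KB-8-5 cells are colchicine-selected and express modest MDR1 P-glycoprotein. They were kept in drug-free medium for 96 h, then plated at 5000/well in 5% FBS medium and allowed 4 h recovery. Complex was added in triplicate up to 100 μM, with 72 h at 37 °C, 5% CO2. Read-out was SRB staining after TCA fixation, A490–450. LC50 came from a sigmoid fit (Smin=0) of survival relative to vehicle. Values ≥100 μM were not fitted.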

KB 3-1 [2] = experiment: Compound was tested for cytotoxic lethal concentration on R-ENBPI In(III) complexs in human drug sensitive (KB-3-1)cells. parentheses value indicates SEM; type: functional; settings: read-out: LC50 (the source's name)
In short: (§2)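 Parental KB-3-1 human epidermal carcinoma cells, no immunodetectable P-glycoprotein, 5000/well in 5% FBS medium, 4 h recovery. Complex was added in triplicate wells up to 100 μM, 72 h at 37 °C, 5% CO2. Cells were TCA-fixed and stained with 0.4% SRB, dye dissolved in 10 mM Tris, A490–450. LC50 was from a sigmoid fit of survival versus vehicle control, Smin constrained to zero.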

KB 3-1 [3] = experiment: Compound was tested for cytotoxic lethal concentration on R-ENBPI Al(III) complexs in human drug sensitive (KB-3-1)cells. parentheses value indicates SEM; type: functional; settings: read-out: LC50 (the source's name); in short: as §2
KB [4] = experiment: Compound was tested for cytotoxic lethal concentration on R-ENBPI Fe(III) complex in multi drug resistant (KB-8-5) cells; NA=not applicable; type: functional, cell-based; settings: Homo sapiens; in short: as §1
KB [5] = experiment: Compound was tested for cytotoxic lethal concentration on R-ENBPI Al(III) complex in multi drug resistant (KB-8-5)cells.; type: functional; settings: Homo sapiens, read-out: LC50 (the source's name); in short: as §1
KB 3-1 [6] = experiment: Compound was tested for dependency on R-ENBPI Al(III) complexs in human drug sensitive (KB-3-1)cells.; type: functional
In short: (§3)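 KB-3-1 cells were plated at 5000/well in 5% FBS medium and allowed 4 h to recover. Complexes were added in triplicate at concentrations up to 100 μM, then incubated 72 h at 37 °C, 5% CO2. Cells were TCA-fixed and stained with SRB, read at 490–450 nm, and expressed as % of vehicle control. A sigmoid fit with Smin constrained to zero gave LC50 and fit dependencies.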

KB [7] = experiment: Compound was tested for dependency on R-ENBPI In(III) complex in multi drug resistant (KB-8-5)cells.; type: functional, Homo sapiens
In short: (§4)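 KB-8-5 multidrug-resistant cells were kept drug-free for 96 h, then plated at 5000/well in 5% FBS medium and allowed 4 h to recover. Complexes were added in triplicate up to 100 μM for 72 h at 37 °C. Survival was read by SRB staining (490–450 nm) relative to vehicle. LC50 came from a sigmoid fit with Smin fixed at zero, giving CV% and dependency statistics.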

KB 3-1 [8] = experiment: Compound was tested for cytotoxic lethal concentration on R-ENBPI […] complexs in human drug sensitive (KB-3-1)cells. parentheses value indicates SEM; type: functional; settings: read-out: LC50 (the source's name); in short: as §2
KB [9] = experiment: Compound was tested for coefficient of variation percent on R-ENBPI Ga(III) complex in multi drug resistant (KB-8-5) cells; NA=not applicable; type: functional, cell-based; settings: Homo sapiens; in short: as §4
KB [10] = experiment: Compound was tested for coefficient of variation percent on R-ENBPI Al(III) complex in multi drug resistant (KB-8-5) cells; NA=not applicable; type: functional, cell-based; settings: Homo sapiens; in short: as §4
KB 3-1 [11] = experiment: Compound was tested for dependency on R-ENBPI In(III) complexs in human drug sensitive (KB-3-1)cells.; type: functional; in short: as §3
KB [12] = experiment: Compound was tested for cytotoxic lethal concentration on R-ENBPI In(III) complex in multi drug resistant (KB-8-5)cells.; type: functional; settings: Homo sapiens, read-out: LC50 (the source's name); in short: as §1
KB 3-1 [13] = experiment: (§5) Compound was tested for dependency on R-ENBPI Fe(III) complex in human drug sensitive (KB-3-1)cells.; type: functional; in short: as §3
KB [14] = experiment: Compound was tested for coefficient of variation percent on R-ENBPI Fe(III) complex in multi drug resistant (KB-8-5) cells; NA=not applicable; type: functional, cell-based; settings: Homo sapiens; in short: as §4
KB 3-1 [15] = experiment: Compound was tested for dependency on R-ENBPI Ga(III) complexs in human drug sensitive (KB-3-1)cells.; type: functional; in short: as §3
KB [16] = experiment: Compound was tested for dependency on R-ENBPI Ga(III) complex in […] (KB-8-5) cells; NA=not applicable; type: functional, cell-based; in short: as §4
KB 3-1 [17] = experiment: as §5; type: functional; settings: read-out: LC50 (the source's name)
In short: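 Parameter dependency from the sigmoid fit S={(Smax−Smin)/[1+(C/LC50)^γ]}+Smin of KB-3-1 SRB survival data: 72 h exposure, triplicate wells, up to 100 μM, Smin constrained to zero. It is used to judge overparameterization of the fitted curve.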

KB [18] = experiment: Compound was tested for dependency on R-ENBPI Fe(III) complex in multi drug resistant (KB-8-5) cells; NA=not applicable; type: functional, cell-based; settings: Homo sapiens; in short: as §4
KB [19] = experiment: Compound was tested for dependency on R-ENBPI Al(III) complex in multi drug resistant (KB-8-5) cells; NA=not applicable; type: functional, cell-based; settings: Homo sapiens; in short: as §4
KB [20] = experiment: Compound was tested for dependency on R-ENBPI Ga(III) complex in […] (KB-8-5) cells.; type: functional; in short: as §4
KB [21] = experiment: Compound was tested for dependency on R-ENBPI Al(III) complex in multi drug resistant (KB-8-5)cells.; type: functional, Homo sapiens; in short: as §4
KB [22] = experiment: Compound was tested for cytotoxic lethal concentration on R-ENBPI Fe(III) complex in multi drug resistant (KB-8-5)cells.; type: functional; settings: Homo sapiens, read-out: LC50 (the source's name); in short: as §1
KB 3-1 [23] = experiment: Compound was tested for cytotoxic lethal concentration on R-ENBPI Al(III) complexs in human drug sensitive (KB-3-1)cells; type: functional; settings: read-out: LC50 (the source's name); in short: as §2
KB [24] = experiment: Compound was tested for cytotoxic lethal concentration on R-ENBPI Ga(III) complex in multi drug resistant (KB-8-5)cells.; type: functional; settings: Homo sapiens, read-out: LC50 (the source's name); in short: as §1
KB 3-1 [25] = experiment: Compound was tested for cytotoxic lethal concentration on R-ENBPI […] complexs in human drug sensitive (KB-3-1)cells parentheses value indicates SEM; type: functional; settings: read-out: LC50 (the source's name); in short: as §2

| Compound | CC50 (KB 3-1 [2]) | CC50 (KB [5]) | Dependency (KB 3-1 [6]) | Dependency (KB [7]) | Dependency (KB 3-1 [11]) | CC50 (KB [12]) | Dependency (KB 3-1 [13]) | CV (KB [14]) | Dependency (KB 3-1 [15]) | CC50 (KB 3-1 [17]) | Dependency (KB [18]) | other results |
| --- | --- | --- | --- | --- | --- | --- | --- | --- | --- | --- | --- | --- |
| COc1cc(O)c(/C=N/CCCN2CCN(CCC/N=C/c3c(O)cc(OC)cc3OC)C2c2c(O)cc(OC)cc2OC)c(OC)c1 | 63.8 µM | > 100 µM | 0.39 | 0.38 | 0.38 | 61.8 µM | 0.23 | inactive | 0.34 | < 1.1 µM | inactive | LC50 (KB [1]): inactive; CC50 (KB 3-1 [3]): < 1.4 µM; LC50 (KB [4]): inactive; CC50 (KB 3-1 [8]): 3.7 µM; CV (KB [9]): inactive; CV (KB [10]): inactive; Dependency (KB [16]): inactive; Dependency (KB [19]): inactive |
| COc1cccc(/C=N/CCCN2CCN(CCC/N=C/c3cccc(OC)c3O)C2c2cccc(OC)c2O)c1O | 16.6 µM | < 27.5 µM | 0.46 | 0.36 | 0.41 | 24.2 µM | 0.68 | inactive | 0.45 | 9 µM | inactive | Dependency (KB [20]): 0.39; Dependency (KB [21]): 0.33; CC50 (KB [22]): > 100 µM; CC50 (KB 3-1 [23]): 11.4 µM; CC50 (KB [24]): < 110 µM; CC50 (KB 3-1 [25]): < 42.6 µM |
